From ChEMBL document CHEMBL1149320, “New class of corticotropin-releasing factor (CRF) antagonists: small peptides having high binding affinity for CRF receptor” (J Med Chem, 2004)
Bridge positions count the residues as written; N and C are the ends. Square brackets hold non-standard residues; d marks the D form. Peptide text beside a SMILES is read from it. ξ: configuration not given here. Cha = N[C@@H](CC1CCCCC1)C(=O)O; ξR = N=C(N)NCCCC(N)C(=O)O; Nle = CCCC[C@H](N)C(=O)O

Each compound was assayed against T1, Corticotropin-releasing factor receptor 1 (Homo sapiens, UniProt P34998) (assay: Binding affinity at human CRF1 receptor (CRFR1) on HeLA cell membranes.). Conditions: not given.
T1 sequence (P34998 whole entry): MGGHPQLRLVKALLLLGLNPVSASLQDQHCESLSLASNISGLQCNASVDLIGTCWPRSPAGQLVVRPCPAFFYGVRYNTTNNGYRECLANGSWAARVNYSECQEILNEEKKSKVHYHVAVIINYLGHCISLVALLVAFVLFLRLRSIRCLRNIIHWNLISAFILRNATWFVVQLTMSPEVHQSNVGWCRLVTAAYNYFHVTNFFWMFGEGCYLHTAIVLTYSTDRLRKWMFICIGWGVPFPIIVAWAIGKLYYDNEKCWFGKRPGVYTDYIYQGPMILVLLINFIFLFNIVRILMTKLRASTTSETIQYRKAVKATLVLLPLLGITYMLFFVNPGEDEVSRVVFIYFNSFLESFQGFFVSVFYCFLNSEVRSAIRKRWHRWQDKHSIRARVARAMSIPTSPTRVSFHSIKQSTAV
Type: cell-based
Procedure, shortened: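 Membranes from HeLa cells transfected with a plasmid encoding human CRFR1, precoupled to WGA scintillation proximity beads. Bead-bound radioactivity counted by scintillation. Ki reported; curves from three determinations, each in duplicate.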

| Structure (SMILES) | Ki [µM] |
| --- | --- |
| CCCC[C@H](NC(=O)[C@H](CC(C)C)NC(=O)[C@H](CCCCN)NC(=O)[C@H](CCCN=C(N)N)NC(=O)[C@H](CCC(N)=O)NC(=O)[C@@H]1CCCCNC(=O)CC[C@H](NC(C)=O)C(=O)N[C@@H](C)C(=O)N[C@@H](Cc2c[nH]cn2)C(=O)N1)C(=O)N[C@@H](CCC(=O)O)C(=O)N[C@H](C(=O)N[C@H](C(N)=O)[C@@H](C)CC)[C@@H](C)CC (Ac-EAHKQRKL[Nle]EII-NH2; lactam 1-4) | > 1 |
| CCCC[C@H](NC(=O)[C@H](CC(C)C)NC(=O)[C@H](CCCCN)NC(=O)[C@H](CCCN=C(N)N)NC(=O)[C@H](CC(=O)O)NC(=O)[C@@H]1CCCCNC(=O)CC[C@H](NC(C)=O)C(=O)N[C@@H](C)C(=O)N[C@@H](Cc2c[nH]cn2)C(=O)N1)C(=O)N[C@@H](CCC(=O)O)C(=O)N[C@H](C(=O)N[C@H](C(N)=O)[C@@H](C)CC)[C@@H](C)CC (Ac-EAHKDRKL[Nle]EII-NH2; lactam 1-4) | > 1 |
| CCCC[C@H](NC(=O)[C@H](CC(C)C)NC(=O)[C@H](CCCCN)NC(=O)[C@H](CCCN=C(N)N)NC(=O)[C@H](CC(N)=O)NC(=O)[C@@H]1CCCCNC(=O)CC[C@H](NC(C)=O)C(=O)N[C@@H](CC(=O)O)C(=O)N[C@@H](Cc2c[nH]cn2)C(=O)N1)C(=O)N[C@@H](CCC(=O)O)C(=O)N[C@H](C(=O)N[C@H](C(N)=O)[C@@H](C)CC)[C@@H](C)CC (Ac-EDHKNRKL[Nle]EII-NH2; lactam 1-4) | > 1 |
| CCCC[C@H](NC(=O)[C@H](CC(C)C)NC(=O)[C@H](CCCCN)NC(=O)[C@H](CCCN=C(N)N)NC(=O)[C@H](CC(C)C)NC(=O)[C@@H]1CCCCNC(=O)CC[C@H](NC(C)=O)C(=O)N[C@@H](C)C(=O)N[C@@H](Cc2c[nH]cn2)C(=O)N1)C(=O)N[C@@H](CCC(=O)O)C(=O)N[C@H](C(=O)N[C@H](C(N)=O)[C@@H](C)CC)[C@@H](C)CC (Ac-EAHKLRKL[Nle]EII-NH2; lactam 1-4) | > 1 |

Same assay, conditions: hela

| Structure (SMILES) | Ki [µM] |
| --- | --- |
| CCCC[C@H](NC(=O)[C@H](CC(C)C)NC(=O)[C@H](CCCCN)NC(=O)C(CCCN=C(N)N)NC(=O)[C@H](CC(N)=O)NC(=O)[C@@H]1CCCCNC(=O)CC[C@H](NC(C)=O)C(=O)N[C@@H](C)C(=O)N[C@@H](CCCCN)C(=O)N1)C(=O)N[C@@H](CCC(=O)O)C(=O)N[C@H](C(=O)N[C@H](C(N)=O)[C@@H](C)CC)[C@@H](C)CC (some centres undefined) (Ac-EAKKN[ξR]KL[Nle]EII-NH2; lactam 1-4) | 0.0448 |
| CC[C@H](C)[C@H](NC(=O)[C@@H](NC(=O)[C@H](CC(=O)O)NC(=O)[C@H](CC1CCCCC1)NC(=O)[C@H](CC(C)C)NC(=O)[C@H](CCCCN)NC(=O)[C@H](CCCNC(=N)N)NC(=O)[C@H](CC(N)=O)NC(=O)[C@@H]1CCCCNC(=O)CC[C@H](NC(C)=O)C(=O)N[C@@H](C)C(=O)N[C@@H](CCC(=O)O)C(=O)N1)[C@@H](C)CC)C(N)=O (Ac-EAEKNRKL[Cha]DII-NH2; lactam 1-4) | 0.0055 |
| CCCC[C@H](NC(=O)[C@H](CC(C)C)NC(=O)[C@H](CCCCN)NC(=O)[C@H](CCCNC(=N)N)NC(=O)[C@H](CC(C)C)NC(=O)[C@@H]1CCCCNC(=O)CC[C@H](NC(C)=O)C(=O)N[C@@H](C)C(=O)N[C@@H](CC(C)C)C(=O)N1)C(=O)N[C@@H](CCC(=O)O)C(=O)N[C@H](C(=O)N[C@H](C(N)=O)[C@@H](C)CC)[C@@H](C)CC (Ac-EALKLRKL[Nle]EII-NH2; lactam 1-4) | 0.0489 |
| CCCC[C@H](NC(=O)[C@H](CC(C)C)NC(=O)[C@H](CCCCN)NC(=O)[C@H](CCCN=C(N)N)NC(=O)[C@H](CC(N)=O)NC(=O)[C@@H]1CCCCNC(=O)CC[C@H](NC(C)=O)C(=O)N[C@H](C)C(=O)N[C@@H](Cc2ccccc2)C(=O)N1)C(=O)N[C@@H](CCC(=O)O)C(=O)N[C@H](C(=O)N[C@H](C(N)=O)[C@@H](C)CC)[C@@H](C)CC | > 1 |
| CC[C@H](C)[C@H](NC(=O)[C@@H](NC(=O)[C@H](CC(=O)O)NC(=O)[C@H](CC1CCCCC1)NC(=O)[C@H](CC(C)C)NC(=O)[C@H](CCCCN)NC(=O)[C@H](CCCNC(=N)N)NC(=O)[C@H](CC(C)C)NC(=O)[C@@H]1CCCCNC(=O)CC[C@H](NC(C)=O)C(=O)N[C@H](C)C(=O)N[C@@H](CCC(=O)O)C(=O)N1)[C@@H](C)CC)C(N)=O | 0.0031 |
